This is an account of results in paper PMC3943421 (Biochemistry, 2012).

The target of experiment [1] is FPRck-inhibited thrombin (anion-binding exosite II) (Homo sapiens, UniProt P00734). Put plainly: Surface plasmon resonance. The note with it: SPR; for measurable binding to thrombin (in words): HBS-EP+, 25°C (Figure 3). In short, it runs like this:
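Biotinylated peptides captured on streptavidin chips at 150 RU after three 60 s 1 M NaCl/50 mM NaOH conditioning pulses, with blank reference cells. HBS-EP+ (10 mM HEPES pH 7.4, 150 mM NaCl, 0.05% P20, 3 mM EDTA), 25°C. Serial thrombin injections for 20 s at 50 μl/min, 30 s dissociation, no regeneration. Buffer-only and reference signals subtracted. Equilibrium 1:1 Langmuir Kd from three replicates with fresh dilutions.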
(In general: SPR reads the build-up and loss of mass on a sensor chip optically.)

Experiment [2] deals with γ′ analog peptide #7. The experiment is described as follows: SPR.
In experiment [3] the target is γ′ analog peptide #4 (pTyr418Tyr). Put plainly: SPR.
In experiment [4] the target is γ′ analog peptide #9 (Asp426Asn). Put plainly: SPR.
Experiment [5] has as its target γ′ analog peptide #6 (pTyr422Tyr). The experiment is described as follows: SPR.
Experiment [6] has as its target γ′ analog peptide #13 (carboxyl terminal three charges substituted). The experiment is described as follows: SPR.
The target in experiment [7] is γ′ analog peptide #2. The experiment is described as follows: SPR.
Experiment [8] deals with γ′ analog peptide #3. Put plainly: SPR.
Experiment [9] addresses γ′ analog peptide #5 (Asp419Asn). The experiment is described as follows: SPR.
Experiment [10] concerns the target γ′ analog peptide #8. The experiment is described as follows: SPR.
In experiment [11] the target is γ′ analog peptide #1. The experiment is described as follows: SPR.
Experiment [12] addresses wild-type γ′ peptide (fibrinogen γ′ chain 410-427, both tyrosines phosphorylated). Put plainly: SPR.
In experiment [13] the target is γ′ analog peptide #12 (amino terminal three charges substituted). The experiment is described as follows: SPR.
The target of experiment [14] is wild-type γ′ peptide (fibrinogen γ′ chain 410-427, both tyrosines phosphorylated). Put plainly: SPR. The source holds these as a separate data set.
For experiment [15] the target is unchanged. Put plainly: SPR. The source holds these as a separate data set.
Experiment [16] has the same target. Put plainly: SPR. This is another data set of the same source.
The target is the same in experiment [17]. The experiment is described as follows: SPR. This is another data set of the same source.

Where two headings read alike, the source gives them in different places. Square brackets hold non-standard residues; d marks the D form. Peptide text beside a SMILES is read from it. pY = N[C@@H](Cc1ccc(OP(=O)(O)O)cc1)C(=O)O

Take PQHPAQTQpYDSLpYPQNNL [#11]: the “measurable binding to thrombin (in words)” value in experiment [1] was “no measurable interaction with thrombin”.

The molecule `CC(C)C[C@H](NC(=O)[C@H](CC(=O)O)NC(=O)[C@H](CC(=O)O)NC(=O)[C@H](CCC(=O)O)NC(=O)[C@@H]1CCCN1C(=O)[C@H](Cc1ccc(OP(=O)(O)O)cc1)NC(=O)[C@H](CC(C)C)NC(=O)[C@H](CO)NC(=O)[C@H](CC(=O)O)NC(=O)[C@H](Cc1ccc(OP(=O)(O)O)cc1)NC(=O)[C@H](CCC(=O)O)NC(=O)[C@@H](NC(=O)[C@H](CCC(=O)O)NC(=O)[C@H](C)NC(=O)[C@@H]1CCCN1C(=O)[C@H](Cc1c[nH]cn1)NC(=O)[C@H](CCC(=O)O)NC(=O)[C@@H]1CCCN1)[C@@H](C)O)C(=O)O` [Wild-type] (H-PEHPAETE[pY]DSL[pY]PEDDL-OH) returned a Kd in experiment [1] (Kd (mean ± standard error of the mean), [NaCl] 150 mM, 25°C) of 488 ± 42 nM.

On to FPRck-inhibited thrombin (enzyme), for which the dissociation constant Kd stood at 582 nM in [2]; 583 nM in experiment [3]; 465 nM in experiment [4]; 702 nM in [5]; 3190 nM in experiment [6]; 485 nM in experiment [7]. Also, the Kd in experiment [8] came to 541 nM; in [9] it was 705 nM; in experiment [10], 608 nM; in experiment [11], 441 nM; in experiment [12] it was 440 nM; in experiment [13], 1970 nM. Further, the Kd is 6050 nM in [14], 488 nM in [15], 120000 nM in [16] and 18600 nM in experiment [17].

On to PEHPAETE YNSL YPEDDL [#10], for which the “measurable binding to thrombin (in words)” value in experiment [1] is recorded as “complete absence of measurable binding”.

A word on the Kd: it is the free concentration of one partner at which half of the binding sites on the other are occupied at equilibrium, for simple one-to-one binding.
